The source made the active and inactive calls. No cut-off for these calls is given here.
Key:
Assay type in all cases: cell-based
[1] = biological target: T1, Protein cereblon/von Hippel-Lindau disease tumor suppressor (Homo sapiens, UniProt P40337+Q96SW2); assay: Protac activity at VHL/CRBN in human HeLa cells assessed as pVHL19 protein abundance at 1 uM after 8 hrs by Western blot analysis relative to DMSO
In short: (§1)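 HeLa cells seeded overnight, then exposed to 1 µM compound (0.1% v/v DMSO final) over a time course. Cells were DPBS-washed and RIPA-lysed with protease inhibitors and benzonase; equal protein was loaded. Immunoblots for CRBN and VHL isoforms were quantified against β-tubulin and reported relative to the averaged 0.1% DMSO vehicle.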

[2] = biological target: T1, Protein cereblon/von Hippel-Lindau disease tumor suppressor; assay: Protac activity at VHL/CRBN in HEK293 cells assessed as CRBN protein abundance at 100 nM after 4 hrs by Western blot analysis relative to DMSO
In short: (§2)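 HEK293 cells (DMEM, 10% FBS, penicillin/streptomycin, L-glutamine; 37 °C, 5% CO2; ≤30 passages) seeded at 1 × 10⁶ per well overnight, then treated with compound at 0.1% v/v final DMSO. Cells were lysed in RIPA with protease inhibitors and benzonase, then clarified. Equal Bradford-quantified protein was immunoblotted for CRBN/VHL. Bands were normalised to β-tubulin and expressed as % of mean 0.1% DMSO vehicle.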

[3] = biological target: T1, Protein cereblon/von Hippel-Lindau disease tumor suppressor; assay: Protac activity at VHL/CRBN in HEK293 cells assessed as induction of VHL degradation at 1 uM after 1 to 24 hrs by Western blot analysis; conditions: time hrs 1-24
[4] = biological target: T1, Protein cereblon/von Hippel-Lindau disease tumor suppressor; assay: Protac activity at VHL/CRBN in HEK293 cells assessed as pVHL19 protein abundance at 5000 nM after 4 hrs by Western blot analysis relative to DMSO; in short: as §2
[5] = biological target: T1, Protein cereblon/von Hippel-Lindau disease tumor suppressor; assay: Protac activity at VHL/CRBN in HEK293 cells assessed as CRBN protein abundance at 5 nM after 4 hrs by Western blot analysis relative to DMSO; in short: as §2
[6] = biological target: T1, Protein cereblon/von Hippel-Lindau disease tumor suppressor; assay: Protac activity at VHL/CRBN in human HeLa cells assessed as pVHL30 protein abundance at 1 uM after 4 hrs by Western blot analysis relative to DMSO; in short: as §1
[7] = biological target: T1, Protein cereblon/von Hippel-Lindau disease tumor suppressor; assay: Protac activity at VHL/CRBN in HEK293 cells assessed as pVHL19 protein abundance at 100 nM after 4 hrs by Western blot analysis relative to DMSO; in short: as §2
[8] = biological target: T1, Protein cereblon/von Hippel-Lindau disease tumor suppressor; assay: Protac activity at VHL/CRBN in HEK293 cells assessed as pVHL19 protein abundance at 1 uM after 4 hrs by Western blot analysis relative to DMSO; in short: as §2
[9] = biological target: T1, Protein cereblon/von Hippel-Lindau disease tumor suppressor; assay: Protac activity at VHL/CRBN in human HeLa cells assessed as pVHL30 protein abundance at 1 uM after 8 hrs by Western blot analysis relative to DMSO; in short: as §1
[10] = biological target: T1, Protein cereblon/von Hippel-Lindau disease tumor suppressor; assay: Protac activity at VHL/CRBN in HEK293 cells assessed as CRBN protein abundance at 10 nM after 4 hrs by Western blot analysis relative to DMSO; in short: as §2
[11] = biological target: T1, Protein cereblon/von Hippel-Lindau disease tumor suppressor; assay: Protac activity at VHL/CRBN in HEK293 cells assessed as CRBN protein abundance at 1 uM after 8 hrs by Western blot analysis relative to DMSO; in short: as §2

T1 sequence (P40337 whole entry, looked up, canonical isoform): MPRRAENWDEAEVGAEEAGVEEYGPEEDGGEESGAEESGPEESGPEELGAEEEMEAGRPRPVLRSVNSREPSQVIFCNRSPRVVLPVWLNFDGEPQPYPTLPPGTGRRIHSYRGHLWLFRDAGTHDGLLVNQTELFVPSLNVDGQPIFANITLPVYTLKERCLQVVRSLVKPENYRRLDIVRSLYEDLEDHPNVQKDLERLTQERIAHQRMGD
T1 sequence (Q96SW2 whole entry, looked up, canonical isoform): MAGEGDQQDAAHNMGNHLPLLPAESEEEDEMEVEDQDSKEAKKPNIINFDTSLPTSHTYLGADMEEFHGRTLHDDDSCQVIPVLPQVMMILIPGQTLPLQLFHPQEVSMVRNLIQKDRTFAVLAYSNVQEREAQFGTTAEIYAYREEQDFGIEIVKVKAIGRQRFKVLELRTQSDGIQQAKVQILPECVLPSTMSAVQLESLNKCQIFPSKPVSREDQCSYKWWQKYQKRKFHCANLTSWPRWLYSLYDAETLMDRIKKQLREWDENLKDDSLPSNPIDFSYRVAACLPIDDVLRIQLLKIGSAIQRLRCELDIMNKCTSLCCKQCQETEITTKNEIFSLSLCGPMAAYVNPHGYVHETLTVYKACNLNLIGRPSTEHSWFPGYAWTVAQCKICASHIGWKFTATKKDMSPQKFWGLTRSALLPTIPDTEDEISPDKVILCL

Cc1ncsc1-c1ccc(CNC(=O)[C@@H]2C[C@@H](O)CN2C(=O)[C@@H](NC(=O)COCCCCCOCCOCCCCCOCC(=O)NCCNc2cccc3c2C(=O)N(C2CCC(=O)NC2=O)C3=O)C(C)(C)C)cc1 (stereo partly specified)
Activity [1]: 100% | Activity [2]: 63% | Activity [3]: inactive | Activity [4]: 109% | Activity [5]: 102% | Activity [6]: 103% | Activity [7]: 111% | Activity [8]: 101% | Activity [9]: 116% | Activity [10]: 113% | Activity [11]: 2%

From ChEMBL document CHEMBL4665633, “Cereblon versus VHL: Hijacking E3 ligases against each other using PROTACs” (Bioorg Med Chem, 2019)
